Measurements published in ChEMBL document CHEMBL2396583, “Synthesis and anticancer activity of aminodihydroquinoline analogs: identification of novel proapoptotic agents” (Bioorg Med Chem Lett, 2013).
The source made the active and inactive calls. No cut-off for these calls is given here.

Assays:
MDA-MB-231 [1] = assay: Cytotoxicity against human MDA-MB-231 cells assessed as viable cells at 1 uM after 72 hrs by MTT assay in absence of serum relative to control; assay type: functional; details: MDA-MB-231, 72 h, read-out: Activity
How it was run: (§1)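 MDA-MB-231 cells were seeded at 5000 per well in serum-containing medium and dosed the next day, with or without serum, at the stated concentrations (1 and 5 µM in the serum-free figure). After 72 h, MTT was added, formazan was dissolved in DMSO and absorbance read at 595 nm. Six wells per condition; viability expressed as % of DMSO control.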

MDA-MB-231 [2] = assay: Cytotoxicity against human MDA-MB-231 cells assessed as viable cells at 5 uM after 72 hrs by MTT assay in absence of serum relative to control; assay type: functional; details: MDA-MB-231, 72 h, read-out: Activity; how it was run: as §1
MDA-MB-231 [3] = assay: Cell cycle arrest in human MDA-MB-231 cells assessed as accumulation at S phase at 5 uM after 72 hrs by propidium iodide staining-based flow cytometric analysis in absence of serum (reference value: 6.19%); assay type: functional
MDA-MB-231 [4] = assay: Cell cycle arrest in human MDA-MB-231 cells assessed as accumulation at G0/G1 phase at 5 uM after 72 hrs by propidium iodide staining-based flow cytometric analysis in absence of serum (reference value: 84.87%); assay type: functional
MDA-MB-231 [5] = assay: Cytotoxicity against human MDA-MB-231 cells assessed as cell viability after 72 hrs by MTT assay in absence of serum; assay type: functional, cell-based; details: MDA-MB-231, 72 h; how it was run: as §1
MDA-MB-231 [6] = assay: Cell cycle arrest in human MDA-MB-231 cells assessed as accumulation at G0/G1 phase at 5 uM after 72 hrs by propidium iodide staining-based flow cytometric analysis in presence of serum (reference value: 67.16%); assay type: functional
MDA-MB-231 [7] = assay: Cell cycle arrest in human MDA-MB-231 cells assessed as accumulation at G2/M phase at 5 uM after 72 hrs by propidium iodide staining-based flow cytometric analysis in presence of serum (reference value: 15.82%); assay type: functional
MDA-MB-231 [8] = assay: Cell cycle arrest in human MDA-MB-231 cells assessed as accumulation at subG1 phase at 5 uM after 72 hrs by propidium iodide staining-based flow cytometric analysis in absence of serum (reference value: 2.15%); assay type: functional
MDA-MB-231 [9] = assay: Cell cycle arrest in human MDA-MB-231 cells assessed as accumulation at G2/M phase at 5 uM after 72 hrs by propidium iodide staining-based flow cytometric analysis in absence of serum (reference value: 6.53%); assay type: functional
MDA-MB-231 [10] = assay: Cell cycle arrest in human MDA-MB-231 cells assessed as accumulation at subG1 phase at 5 uM after 72 hrs by propidium iodide staining-based flow cytometric analysis in presence of serum (reference value: 1.99%); assay type: functional
MDA-MB-231 [11] = assay: Cytotoxicity against human MDA-MB-231 cells assessed as decrease in cell viability at 1 to 5 uM after 72 hrs by MTT assay in presence of serum; assay type: functional, cell-based; how it was run: as §1
MDA-MB-231 [12] = assay: Cell cycle arrest in human MDA-MB-231 cells assessed as accumulation at S phase at 5 uM after 72 hrs by propidium iodide staining-based flow cytometric analysis in presence of serum (reference value: 14.49%); assay type: functional

For `CCNC1=Nc2ccc(Cl)cc2C(C)(C)C1`, the viability at 1 µM (MDA-MB-231 [1]) was 89.7% and the viability at 5 µM (MDA-MB-231 [2]) was 85.1%.

In the case of `CC1(C)CC(NCCCCO)=Nc2ccc(Cl)cc21`, the viability at 1 µM (MDA-MB-231 [1]) is reported as 87.6% and the viability at 5 µM (MDA-MB-231 [2]) is reported as 84.8%.

`CC1(C)CC(N)=Nc2ccc(Cl)cc21` gave a viability at 1 µM (MDA-MB-231 [1]) of 80.5% and a viability at 5 µM (MDA-MB-231 [2]) of 81%.

Compound `CC1(C)CC(NCCCN2CCOCC2)=Nc2ccc(Cl)cc21` has a viability at 1 µM (MDA-MB-231 [1]) of 91.4% and a viability at 5 µM (MDA-MB-231 [2]) of 70.3%.

Work on `CNC1=Nc2ccc(Cl)cc2C(C)(C)C1` yielded a viability at 1 µM (MDA-MB-231 [1]) of 91.9% and a viability at 5 µM (MDA-MB-231 [2]) of 92.3%.

Work on `CCN(CC)CCCNC1=Nc2ccc(Cl)cc2C(C)(C)C1` yielded an Activity (MDA-MB-231 [3]) of 4.48%, an Activity (MDA-MB-231 [4]) of 86.24% and an IC50 (MDA-MB-231 [5]) of 2 µM. It also gave an Activity (MDA-MB-231 [6]) of 61.75%, an Activity (MDA-MB-231 [7]) of 20.48% and an Activity (MDA-MB-231 [8]) of 4.77%. The Activity (MDA-MB-231 [9]) was 4.27%, the Activity (MDA-MB-231 [10]) was 1.64% and the Activity (MDA-MB-231 [11]) was “Active”. For the same compound, the Activity (MDA-MB-231 [12]) was 15.44%, the viability at 1 µM (MDA-MB-231 [1]) was 53.3% and the viability at 5 µM (MDA-MB-231 [2]) was 36.1%.

Work on `CN(C)CCCNC1=Nc2cc(Cl)ccc2C(C)(C)C1` yielded an IC50 (MDA-MB-231 [5]) of 4 µM, a viability at 1 µM (MDA-MB-231 [1]) of 68.4% and a viability at 5 µM (MDA-MB-231 [2]) of 46.3%.

`CCCNC1=Nc2ccc(Cl)cc2C(C)(C)C1` gave a viability at 1 µM (MDA-MB-231 [1]) of 90.7% and a viability at 5 µM (MDA-MB-231 [2]) of 82.4%.

Compound `CC1(C)CC(NCCCO)=Nc2ccc(Cl)cc21` has a viability at 1 µM (MDA-MB-231 [1]) of 84.5% and a viability at 5 µM (MDA-MB-231 [2]) of 84.2%.

`NC1=Nc2ccccc2C(c2ccccc2)C1` (stereo not given) gave a viability at 1 µM (MDA-MB-231 [1]) of 86.6% and a viability at 5 µM (MDA-MB-231 [2]) of 86.3%.

`CC1(C)CC(=O)Nc2ccc(Cl)cc21` was tested, and the viability at 1 µM (MDA-MB-231 [1]) was 82.3% and the viability at 5 µM (MDA-MB-231 [2]) was 81.7%.

`CC1(C)CC(=S)Nc2ccc(Cl)cc21` showed a viability at 1 µM (MDA-MB-231 [1]) of 85.7% and a viability at 5 µM (MDA-MB-231 [2]) of 94.3%.

`CN(C)CCNC1=Nc2ccc(Cl)cc2C(C)(C)C1` showed an IC50 (MDA-MB-231 [5]) of 7 µM, a viability at 1 µM (MDA-MB-231 [1]) of 66.9% and a viability at 5 µM (MDA-MB-231 [2]) of 50.8%.

`CN(C)CCCNC1=Nc2cccc(Cl)c2C(C)(C)C1` gave an IC50 (MDA-MB-231 [5]) of 4.8 µM, a viability at 1 µM (MDA-MB-231 [1]) of 60.5% and a viability at 5 µM (MDA-MB-231 [2]) of 43.9%.

Work on `CC1(C)CC(NCc2ccccc2)=Nc2ccc(Cl)cc21` yielded a viability at 1 µM (MDA-MB-231 [1]) of 88.8% and a viability at 5 µM (MDA-MB-231 [2]) of 68.1%.

`CN(C)CCCNC1=Nc2ccc(Cl)cc2C(C)(C)C1` showed an Activity (MDA-MB-231 [3]) of 5.61%, an Activity (MDA-MB-231 [4]) of 81.6% and an IC50 (MDA-MB-231 [5]) of 2.1 µM. For the same compound, the Activity (MDA-MB-231 [6]) was 64.06%, the Activity (MDA-MB-231 [7]) was 19.22% and the Activity (MDA-MB-231 [8]) was 7.63%. For the same compound, the Activity (MDA-MB-231 [9]) was 4.73%, the Activity (MDA-MB-231 [10]) was 1.53% and the Activity (MDA-MB-231 [11]) was “Active”. The Activity (MDA-MB-231 [12]) was 14.76%, the viability at 1 µM (MDA-MB-231 [1]) was 54.1% and the viability at 5 µM (MDA-MB-231 [2]) was 38%.
